Data reported in ChEMBL document CHEMBL1122848, “5-(Haloalkyl)-2'-deoxyuridines: a novel type of potent antiviral nucleoside analogue” (1985).
Converted amounts (≈) assume the structure as drawn.

Test system: HEp-2
Experiment: Minimum toxic effect against HEp-2 cells.
Assay type: functional, Homo sapiens
How it was run: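 Uninfected HEp-2 cells were exposed to 3-fold serial dilutions of compound in E-MEM with FCS, run alongside the CPE assay. Cell density was set to reach a monolayer in 1–2 days. Plates were fixed and stained at 3 days. MTC is the lowest concentration causing visible toxic effects.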

O=c1[nH]c(=O)n([C@H]2C[C@H](O)[C@@H](CO)O2)cc1CCO and O=c1[nH]c(=O)n([C@H]2C[C@H](O)[C@@H](CO)O2)cc1CCCO are the same in MTC: 330 µg/mL for the first, 330 µg/mL for the second.

Compared with O=c1[nH]c(=O)n([C@H]2C[C@H](O)[C@@H](CO)O2)cc1CCI, O=c1[nH]c(=O)n(C2CC(O)C(CI)O2)cc1CCI (stereo not given) is 3.3-fold lower in MTC: 330 µg/mL for the first, 100 µg/mL for the second.

O=c1[nH]c(=O)n(C2CC(O)C(CCl)O2)cc1CCCCl (stereo not given) and O=c1[nH]c(=O)n(C2CC(O)C(CCl)O2)cc1CCCl (stereo not given) are the same in MTC: 330 µg/mL for the first, 330 µg/mL for the second.

Compared with O=c1[nH]c(=O)n(C2CC(O)C(CBr)O2)cc1CCBr (stereo not given), O=c1[nH]c(=O)n([C@H]2C[C@H](O)[C@@H](CO)O2)cc1I [IDOXURIDINE] is 3.3-fold lower in MTC: 330 µg/mL for the first, 100 µg/mL for the second.

First: O=C([O-])P(=O)([O-])[O-].[Na+].[Na+].[Na+] [FOSCARNET SODIUM]
Second: Nc1ncnc2c1ncn2[C@@H]1O[C@H](CO)[C@@H](O)[C@@H]1O [VIDARABINE]
The MTC of the first is 3.3-fold higher: 330 µg/mL for the first, 100 µg/mL for the second.

Test system: Human alphaherpesvirus 2
Experiment: Minimum inhibitory concentration against HSV-2.
Assay type: functional
How it was run: (§1)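 CPE-inhibition assay in HEp-2 cells. Compound was serially diluted 3-fold in E-MEM, then virus (HSV-1 Brand or HSV-2 K979) and a cell suspension in E-MEM plus 15% FCS were added together. Virus input gave 90–100% CPE in infected controls after 3 days. Plates were then fixed and stained, and CPE was scored.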

Going from O=c1[nH]c(=O)n([C@H]2C[C@H](O)[C@@H](CO)O2)cc1CCO to O=c1[nH]c(=O)n([C@H]2C[C@H](O)[C@@H](CO)O2)cc1CCCO, the MIC rises from 100 µg/mL (≈ 367 µM) to over 100 µg/mL.

Compared with O=c1[nH]c(=O)n([C@H]2C[C@H](O)[C@@H](CO)O2)cc1CCI, O=c1[nH]c(=O)n(C2CC(O)C(CI)O2)cc1CCI (stereo not given) is higher in MIC: 30 µg/mL (≈ 78.5 µM) for the first, over 100 µg/mL for the second.

O=c1[nH]c(=O)n(C2CC(O)C(CCl)O2)cc1CCCCl (stereo not given) and O=c1[nH]c(=O)n(C2CC(O)C(CCl)O2)cc1CCCl (stereo not given) cannot be ordered by MIC: over 100 µg/mL for the first, over 100 µg/mL for the second.

Compared with O=c1[nH]c(=O)n(C2CC(O)C(CBr)O2)cc1CCBr (stereo not given), O=c1[nH]c(=O)n([C@H]2C[C@H](O)[C@@H](CO)O2)cc1I [IDOXURIDINE] is 330-fold lower in MIC: 100 µg/mL (≈ 251 µM) for the first, 0.3 µg/mL (≈ 0.847 µM) for the second.

First: O=C([O-])P(=O)([O-])[O-].[Na+].[Na+].[Na+] [FOSCARNET SODIUM]
Second: Nc1ncnc2c1ncn2[C@@H]1O[C@H](CO)[C@@H](O)[C@@H]1O [VIDARABINE]
The MIC of the first is 3-fold higher: 30 µg/mL for the first, 10 µg/mL (≈ 37.4 µM) for the second.

Test system: Human alphaherpesvirus 1
Experiment: Minimum inhibitory concentration against HSV-1.
Assay type: functional
How it was run: as §1

First: O=c1[nH]c(=O)n([C@H]2C[C@H](O)[C@@H](CO)O2)cc1CCO
Second: O=c1[nH]c(=O)n([C@H]2C[C@H](O)[C@@H](CO)O2)cc1CCCO
The MIC of the first is lower: 100 µg/mL (≈ 367 µM) for the first, over 100 µg/mL for the second.

First: O=c1[nH]c(=O)n([C@H]2C[C@H](O)[C@@H](CO)O2)cc1CCI
Second: O=c1[nH]c(=O)n(C2CC(O)C(CI)O2)cc1CCI (stereo not given)
The MIC of the first is 30-fold lower: 1 µg/mL (≈ 2.62 µM) for the first, 30 µg/mL (≈ 61 µM) for the second.

Compared with O=c1[nH]c(=O)n(C2CC(O)C(CCl)O2)cc1CCCCl (stereo not given), O=c1[nH]c(=O)n(C2CC(O)C(CCl)O2)cc1CCCl (stereo not given) is lower in MIC: over 100 µg/mL for the first, 100 µg/mL (≈ 323 µM) for the second.

First: O=c1[nH]c(=O)n(C2CC(O)C(CBr)O2)cc1CCBr (stereo not given)
Second: O=c1[nH]c(=O)n([C@H]2C[C@H](O)[C@@H](CO)O2)cc1I [IDOXURIDINE]
The MIC of the first is 100-fold higher: 30 µg/mL (≈ 75.4 µM) for the first, 0.3 µg/mL (≈ 0.847 µM) for the second.

O=C([O-])P(=O)([O-])[O-].[Na+].[Na+].[Na+] [FOSCARNET SODIUM] and Nc1ncnc2c1ncn2[C@@H]1O[C@H](CO)[C@@H](O)[C@@H]1O [VIDARABINE] are the same in MIC: 10 µg/mL for the first, 10 µg/mL (≈ 37.4 µM) for the second.
